Reference: ChEMBL document CHEMBL4130526, “Structure-Activity Relationship Study of Leucyl-3-epi-deoxynegamycin for Potent Premature Termination Codon Readthrough” (ACS Med Chem Lett, 2017)

Legend:
Mus musculus [1] = organism: Mus musculus; experiment: (§1) Mutation read through activity at premature termination codon TAA-containing mouse dystrophin gene exon 23 nucleotide sequence expressed in African green monkey COS7 cells assessed as ratio of luciferase activity to beta-galactosidase activity at 200 uM after 48 hrs by dual luciferase reporter gene assay relative to control; assay type: cell-based
Mus musculus [2] = organism: Mus musculus; experiment: as §1, with “TAG-containing” for “TAA-containing”; assay type: cell-based
COS-7 = experiment: Cytotoxicity against African green monkey COS7 cells assessed as reduction in cell viability at 200 uM after 48 hrs by WST1 assay; assay type: cell-based; conditions: chlorocebus aethiops, cos-7, 48 h
NHDF = experiment: Cytotoxicity against HDF assessed as reduction in cell viability at 200 uM after 48 hrs by WST1 assay; assay type: cell-based; conditions: human
Mus musculus [3] = organism: Mus musculus; experiment: as §1, with “TGA-containing” for “TAA-containing”; assay type: cell-based
Outline: (§2)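 COS-7 cells carrying a dual-reporter plasmid (β-galactosidase and luciferase genes joined by a TGA-containing stop sequence). Compounds were tested at 200 μM; the dose-dependent series ran 10–200 μM. Activity is reported as a ratio relative to D-MEM control, as mean ± SD, n = 3.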

Mus musculus [4] = experiment: Mutation read through activity in READ mouse on C57/BL6 background expressing premature termination codon TGA-containing mouse dystrophin gene exon 23 nucleotide sequence gene exon 23 assessed as ratio of luciferase activity to beta-galactosidase activity at 1 mg/20g body weight, sc administered daily for 7 days measured post last dose by dual luciferase reporter gene assay relative to control; assay type: functional
Outline: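 READ mice carry a dual reporter split by a PTC. Subcutaneous injection into the abdominal region at 1 mg in 0.2 mL saline per 20 g body weight, daily for 7 days. Negative control: saline. Positive control: arbekacin. Readthrough reported as mean ± SD.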

Mus musculus [5] = experiment: Acute toxicity in B10 mouse assessed reduction in body weight at 10 mg/day/20g body weight, sc for 14 days and measured on day 1; assay type: organism-based; conditions: in vivo, 336 h
Outline: (§3)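 Single subcutaneous injection into the abdominal region of B10 mice at 10 mg day–1 20 g–1 body weight, given only once. Body weight tracked over 2 weeks. Treated group n = 4; saline-injected B10 mice (n = 3) served as controls.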

Liver carboxylesterase = biological target: T1, Liver carboxylesterase (Sus scrofa, UniProt Q29550); experiment: Prodrug conversion assessed as porcine liver esterase-mediated TCP-126 formation at 2 mM up to 6 hrs by RP-HPLC method; assay type: ADME; conditions: pig, isolated protein, 2000 µM, TDE = time-dependent effect
T1 sequence (Q29550 whole entry): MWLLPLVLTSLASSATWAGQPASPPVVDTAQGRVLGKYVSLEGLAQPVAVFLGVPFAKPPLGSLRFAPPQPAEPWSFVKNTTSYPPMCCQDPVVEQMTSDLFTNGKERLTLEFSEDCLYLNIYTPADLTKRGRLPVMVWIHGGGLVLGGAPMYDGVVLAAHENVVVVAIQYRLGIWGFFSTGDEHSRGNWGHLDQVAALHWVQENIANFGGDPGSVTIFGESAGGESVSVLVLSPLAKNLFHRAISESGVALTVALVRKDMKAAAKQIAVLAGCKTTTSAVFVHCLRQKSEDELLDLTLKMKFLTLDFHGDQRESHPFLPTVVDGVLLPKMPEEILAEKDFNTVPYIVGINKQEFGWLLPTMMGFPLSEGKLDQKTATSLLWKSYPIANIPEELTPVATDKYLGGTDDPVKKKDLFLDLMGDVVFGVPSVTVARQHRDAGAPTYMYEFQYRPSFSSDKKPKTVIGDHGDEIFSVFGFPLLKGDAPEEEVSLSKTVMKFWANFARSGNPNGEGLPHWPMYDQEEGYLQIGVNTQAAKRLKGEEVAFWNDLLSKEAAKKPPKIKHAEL
Outline: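 Incubated with porcine liver esterase (110 units/mL) in 100 mM phosphate buffer, pH 7.4, at 37 °C. Reaction mixtures were analysed by RP-HPLC over time for conversion to the parent compound. The new metabolite peak was collected and identified by high-resolution MS.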

Mus musculus [6] = organism: Mus musculus; experiment: as §1, with “TGA-containing” for “TAA-containing”, “activity” for “activity at 200 uM”; assay type: cell-based; outline: as §2
Mus musculus [7] = organism: Mus musculus; experiment: as §1, with “TGA-containing” for “TAA-containing”, “control relative to in-frame control containing TGG” for “control”; assay type: cell-based
Mus musculus [8] = experiment: Acute toxicity in B10 mouse assessed as change in body weight at 10 mg/day/20g body weight, sc for 14 days and measured on 1 to 7 and 14 days; assay type: organism-based; conditions: in vivo, 336 h; outline: as §3
[9] = Stability in 100 mM phosphate buffer (pH 7.4) assessed as parent compound remaining at 200 uM measured after 6 hrs in absence of esterase by RP-HPLC and high-resolution mass spectrometry method

For `CC(C)C[C@H](N)C(=O)N[C@@H](CCCN)CC(=O)NN(C)CC(=O)O`, the fold change (FC) (Mus musculus [1]) was 1.11, the fold change (FC) (Mus musculus [2]) was 1.3 and the Activity (COS-7) was “Non-Toxic”. The Activity (NHDF) was “Non-Toxic” and the fold change (FC) (Mus musculus [3]) was 2.25 to 2.72.
`CN(CC(=O)O)NC(=O)C[C@H](CCCN)NC(=O)CN` gave a fold change (FC) (Mus musculus [3]) of 2.1.
With `CN(CC(=O)O)NC(=O)C[C@H](N)C[C@@H](O)CN` the fold change (FC) (Mus musculus [3]) was 1.54.
`CC(C)C[C@@H](N)C(=O)N[C@@H](CCCN)CC(=O)NN(C)CC(=O)O` showed a fold change (FC) (Mus musculus [3]) of 1.3.
In the case of `NCC[C@H](O)C(=O)N[C@@H]1C[C@H](N)[C@@H](O[C@H]2O[C@H](CN)CC[C@H]2N)[C@H](O)[C@H]1O[C@H]1O[C@H](CO)[C@@H](O)[C@H](N)[C@H]1O` [ARBEKACIN], the “fold change (FC)” value (Mus musculus [4]) is reported as 1.94.
In the case of `CC(C)C[C@H](N)C(=O)N[C@@H](CCCN)CC(=O)NN(C)CC(=O)OCc1ccccc1[N+](=O)[O-]`, the Activity (COS-7) is reported as “Non-Toxic”, the Activity (NHDF) is reported as “Non-Toxic” and the fold change (FC) (Mus musculus [3]) is reported as 9.15.
In the case of `CC(C)[C@H](N)C(=O)N[C@@H](CCCN)CC(=O)NN(C)CC(=O)O`, the fold change (FC) (Mus musculus [3]) is reported as 1.87.
In the case of `COc1cccc(COC(=O)CN(C)NC(=O)C[C@H](CCCN)NC(=O)[C@@H](N)CC(C)C)c1`, the Activity (COS-7) is reported as “Non-Toxic”, the Activity (NHDF) is reported as “Non-Toxic” and the fold change (FC) (Mus musculus [3]) is reported as 5.15.
In the case of `CN[C@@H]1[C@@H](O)[C@@H](O[C@H]2[C@H](O)[C@@H](O[C@H]3O[C@H]([C@H](C)O)[C@@H](O)[C@H](O)[C@H]3N)[C@H](N)C[C@@H]2N)OC[C@]1(C)O`, the Activity (COS-7) is reported as “Non-Toxic”, the Activity (NHDF) is reported as “Non-Toxic” and the fold change (FC) (Mus musculus [3]) is reported as 7.2.
With `CC(C)C[C@H](N)C(=O)N[C@@H](CCCN)CC(=O)NN(C)CC(=O)OCc1cccc(Cl)c1` the Activity (COS-7) was “Non-Toxic”, the Activity (NHDF) was “Non-Toxic” and the fold change (FC) (Mus musculus [3]) was 5.37.
With `CC(C)C[C@H](N)C(=O)N[C@@H](CCCN)CC(=O)NN(C)CC(=O)OCc1ccccc1Br` the Activity (Mus musculus [5]) was “Toxic”, the fold change (FC) (Mus musculus [1]) was 1.22 and the Drug metabolism (Liver carboxylesterase) was “Tde”. The Activity (Mus musculus [6]) was “Dose-dependent effect”, the Activity (Mus musculus [7]) was 2.69% and the Activity (Mus musculus [8]) was “Non-Toxic”. For the same molecule, the “fold change (FC)” value (Mus musculus [4]) was 1.59, the fold change (FC) (Mus musculus [2]) was 2.55 and the Activity (COS-7) was “Non-Toxic”. For the same molecule, the Activity (NHDF) was “Non-Toxic”, the fold change (FC) (Mus musculus [3]) was 8.84 to 8.89 and the remaining at 6 h, 200 µM [9] was 99%.
`CN(CC(=O)O)NC(=O)C[C@H](CCCN)NC(=O)[C@@H](N)Cc1ccc(O)cc1` gave a fold change (FC) (Mus musculus [3]) of 1.92.
Work on `CC(C)C[C@H](O)C(=O)N[C@@H](CCCN)CC(=O)NN(C)CC(=O)O` yielded a fold change (FC) (Mus musculus [3]) of 1.33.
Molecule `CN(CC(=O)O)NC(=O)C[C@H](CCCN)NC(=O)[C@@H](N)Cc1ccccc1` has a fold change (FC) (Mus musculus [3]) of 2.13.
For `CC(C)C[C@H](N)C(=O)N[C@@H](CCCN)CC(=O)NN(C)CC(=O)OCc1ccccc1`, the Activity (COS-7) was “Non-Toxic”, the Activity (NHDF) was “Non-Toxic” and the fold change (FC) (Mus musculus [3]) was 8.92.
